Experimental data pooled from the literature.
Each line is one published result; the experiments were not run side by side.
Observed: cell growth or viability

| SMILES | cell line | assay | conditions | measurement | result |
| --- | --- | --- | --- | --- | --- |
| O=C(NO)c1ccc(CNc2nc3cccc(-c4ccc5c(c4)OCO5)n3n2)cc1 | SF-539 | SRB |  | GI50 | 600 nM |
| Cc1ccc2c(-c3cc4c(CNCc5cccnc5)cnc(C)c4o3)cc(=O)oc2c1C | NCI-H1975 | MTT | 72 h | IC50 | 43900 nM |
| NC(=O)COc1ccc(C(=O)C(Cl)Cl)cc1[N+](=O)[O-] | NCI-H1975 | MTT | 2.5 µM | inhibition | 26.3% |
| C=CC(=O)N1CCC([C@@H]2CCNc3c(C(N)=O)c(-c4ccc(Oc5ccccc5)cc4)nn32)CC1 | TMD8 |  | 6 days | IC50 | 0.7 nM |
| Cc1ncc(CN2CCN(Cc3ccccn3)CC2)c2cc(C(=O)c3ccc4c(c3)OCCO4)oc12 | NCI-H1975 | MTT | 72 h | IC50 | 38800 nM |
| O=C(c1ccccc1)c1ccc(Oc2ccc(C(=O)C(Cl)Cl)cc2[N+](=O)[O-])cc1 | NCI-H1975 | MTT | 2.5 µM | inhibition | 97.8% |
| N[C@H]1CC[C@H](N[C@@H]2C[C@H]2c2ccccc2)CC1 | HEK293 | resazurin |  | IC50 | 120000 nM |
| CC(C)c1ccccc1[C@@H]1CCCN1C1CC2(CCN(c3ccc(C(=O)NS(=O)(=O)c4ccc(NC[C@H]5CC[C@](C)(O)CC5)c([N+](=O)[O-])c4)c(Oc4cnc5[nH]ccc5c4)c3)CC2)C1 | Rec1 | ATP luminescence | 48 h | IC50 | 183 nM |
| CC(C)Oc1ccc(S(=O)(=O)c2ccc(Oc3cc(OCC(N)=O)c(C(=O)C(Cl)Cl)cc3[N+](=O)[O-])cc2)cc1 | HEK293 | MTT | 72 h | IC50 | 1220 nM |
| CN(C)C/C=C/C(=O)Nc1cc2c(Nc3ccc(F)c(Cl)c3)ncnc2cc1O[C@H]1CCOC1 | NCI-H1975 | MTT | 72 h | IC50 | 30500 nM |
| C=CC(=O)NC1CCN(c2ncc3ncnc(Nc4ccc(Oc5ccc6c(c5)ncn6C)c(C)c4)c3n2)CC1 | SUM-159-PT |  |  | EC50 | 334 nM |
| C#Cc1cccc(Nc2ncnc3cc(OCCOC)c(OCCOC)cc23)c1 | NCI-H1975 | MTT | 72 h | IC50 | 55000 nM |
| NC(=O)c1ccc(Oc2ccc(C(=O)C(Cl)Cl)cc2[N+](=O)[O-])cc1 | NCI-H1975 | MTT | 2.5 µM | inhibition | 97.2% |
| COc1cc2c3c(n(CCCNCCO)c(=O)c2cc1OC)-c1nc2c(cc1C3=O)OCO2 | SF-539 | SRB | 48 h | GI50 | 1000 nM |
| CC(=O)Nc1ccc(Oc2ccc(C(=O)C(Cl)Cl)cc2[N+](=O)[O-])cc1 | NCI-H1975 | MTT | 2.5 µM | inhibition | 88.3% |
| C=C(F)C(=O)N1CCN(c2nc(OC[C@@H]3CCCN3C)nc3c2CCN(c2cccc4cccc(Cl)c24)C3)C[C@@H]1CC#N | SW1463 | ATP luminescence |  | IC50 | 367 nM |
